Rows were chosen to be rich in hits. Some 2.6% of all compounds tested hit in one or more screens of this group.
UCH37 DUB inh = inhibitors of human deubiquitinating enzyme UCH37 | purified proteasome/UCH37, Ub-AMC cleavage fluorescence | inhibition, % (concentration not given with the values) | hit rate 0.33% among 330,000;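 active means mean inhibition over replicate wells above about 20%, limit read from the data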;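 further: 0% = compound-free wells with enzyme and 100% = wells lacking proteasome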
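Test system – human UCH37 enzyme supplied as purified proteasome complex · Incubation – 30 min preincubation with enzyme, 25 min cleavage at room temperature · Detection – AMC fluorescence from Ub-AMC cleavage, excitation 355 nm, emission 460 nm · Benchmarks – no-proteasome wells (full inhibition) and compound-free wells (no inhibition)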
SENP7 block = blocks the human protease SENP7. AID 434973. recombinant SENP7, Z-RLRGG-aminoluciferin luminescence, 40 min. Q9BQF6. inhibition, % at 5 µM. hit rate 1.5% among 330,000;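 active means inhibition above about 50% at the single test dose, limit read from the data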;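 further: plate controls were DMSO with enzyme for no effect and no enzyme buffer wells for full effect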
SENP1 FRET inh = SENP1 (human) catalytic domain inhibition; recombinant SENP1 catalytic domain, CyPet-SUMO1-YPet FRET cleavage; inhibition, % at 10 µM; hit rate 0.21% among 360,000;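 active means inhibition at least 30% at 10 µM, raw YFP signal under a set limit, fluorescence ratio 0.5 to 1.5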;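 further: 0% = enzyme with DMSO and 100% = no enzyme wells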
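Assay system – human recombinant His6-tagged SENP1 catalytic domain enzyme · Input – SENP1 enzyme, 20 pM final · Buffer or medium – Tris pH 8 buffer plus EDTA, NaCl, BME, BSA, NP40, catalase · Schedule – 50 min reaction at room temperature · Technique – FRET read of cyan and yellow fluorescence · Control set – no-enzyme wells low, DMSO-plus-enzyme wells high control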
SENP6 block = SENP6 protease inhibition. AID 2599. Recombinant SENP6 catalytic domain, aminoluciferin luminescence. inhibition, % at 10 µM. hit rate 1.8% among 330,000;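 active means inhibition above about 50% at the single tested dose, limit read from the data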;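 further: plate controls were DMSO wells with enzyme for no effect and DMSO wells lacking enzyme for full effect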
SENP8 block-1 = blocks the human protease SENP8. purified SENP8, Z-RLRGG-aminoluciferin cleavage, luminescence. inhibition, % at 10 µM. AID 2540. hit rate 1.2% among 330,000. Q96LD8; in the data active means inhibition above about 50%
Target sequence (Q96LD8 whole entry, looked up): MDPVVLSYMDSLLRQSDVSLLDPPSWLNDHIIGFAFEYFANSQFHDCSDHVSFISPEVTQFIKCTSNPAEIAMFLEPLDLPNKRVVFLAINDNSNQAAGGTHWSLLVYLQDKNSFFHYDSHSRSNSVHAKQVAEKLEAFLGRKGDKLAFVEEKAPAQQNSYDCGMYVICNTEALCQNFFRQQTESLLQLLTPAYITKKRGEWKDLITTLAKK
SENP8 block-2 = SENP8 (human) protease inhibition; Q96LD8; recombinant SENP8, Nedd8 substrate fluorescence; hit rate 0.64% among 360,000; AID 602440; inhibition, % at 20 µM; in the data active means inhibition mostly above about 40%, no sharp cut-off; inactive means mostly below about 27%
SENP1 conf = SENP1 (human) inhibition, single concentration confirmation. shares compounds with SENP1 FRET inh. recombinant SENP1, CyPet-SUMO1-YPet FRET cleavage. inhibition, % at 10 µM. hit rate 34% among 520. AID 651678; in the data active means inhibition mostly above about 35%, no sharp cut-off; inactive means mostly below about 32%;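 further: 0% = enzyme with DMSO and 100% = no enzyme control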
SENP1 kin conf = confirmation of human SENP1 SUMO protease inhibitors, kinetic; inhibition, % at 10 µM; hit rate 26% among 520; AID 651690; recombinant SENP1, CyPet-SUMO1-YPet FRET kinetic cleavage; shares compounds with SENP1 FRET inh; in the data active means inhibition mostly above about 32%, no sharp cut-off; inactive means mostly below about 29%;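 further: 0% = DMSO with enzyme and 100% = no enzyme substrate only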
Active calls of the source: *; · = not tested or not shown.

SMILES	UCH37 DUB inh	SENP7 block	SENP1 FRET inh	SENP6 block	SENP8 block-1	SENP8 block-2	SENP1 conf	SENP1 kin conf
N#C/C(=C\c1c(Cl)cccc1Cl)c1nc2ccccc2[nH]1	-87	1	-46	-15	2	-300	·	·
NNC(=O)c1cc(-c2ccc(N)cc2)nc2ccc(Br)cc12	7	-1	49*	-3	-8	-11	26	23
C/C(=N\NC(=O)c1ccc(C)cc1C)c1ccc2c(c1)Nc1ccccc1S2	·	9	61*	0	-6	7	6	-6
CCCN(CCC)C(=O)Cn1c(=O)c2sccc2n2c(=S)sc(-c3ccccc3)c12	7	5	66*	6	-2	12	47*	30
O=[N+]([O-])c1ccc(-c2cn3c(n2)SCC3)cc1	4	7	31*	-4	4	16	9	9
Cc1cc(=O)oc(C)c1C(=O)O	1	3	0	5	6	2	·	·
COc1cc(/C=C2\SC(=S)N(CCC(=O)NCCc3ccccc3)C2=O)cc(OC)c1OC	7	4	35*	-8	8	23	13	16
Cc1cccc(C)c1NC(=O)C1C(c2ccccc2)=Nc2ccccc2N1C(=O)c1cnccn1 (stereo not drawn)	·	·	37*	·	·	1	16	15
COc1ccc(C=NNC(=S)Nc2cc(S(=O)(=O)N3CCOCC3)ccc2N2CCOCC2)cc1O	4	·	·	·	·	·	·	·
COc1cccc2c1-c1c(O)cccc1C2=O	8	-1	31*	4	6	12	42*	26
CCSC1=N/C(=C\C=C2/Oc3ccccc3N2CC)C(=O)S1	6	-1	43*	-33	-6	33	28	17
COc1cc(OC)c(OC)cc1C=NNC(=O)CCc1c(C)n[nH]c1C	-87	·	·	·	·	·	·	·
CC1=NNC(=O)C1CCC(=O)NN=Cc1cccc(Cl)c1 (stereo not drawn)	1	·	·	·	·	·	·	·
O=[N+]([O-])c1ccc(Nc2ccccc2O)c([N+](=O)[O-])c1	·	·	50*	·	·	34	31	17
CSc1c(C#N)c(N)nc2sc(C(=O)c3ccccc3)c(N)c12	·	2	65*	-4	3	1	57*	40*
CCOC(=O)C(C#N)=NNc1ccc(S(=O)(=O)Nc2cc(OC)nc(OC)n2)cc1	20	·	·	·	·	·	·	·
O=C(OCc1csc(-c2ccccc2)n1)C1=NN(c2ccccc2)C(=O)CC1	0	5	0	-2	2	-2	·	·
O=c1[nH]c2cc([N+](=O)[O-])ccc2c2ccccc12	·	·	8	·	·	6	·	·
Cc1cc(C)n2c(Nc3c(C)cccc3C)c(-c3ccccn3)nc2n1	·	·	63*	·	·	-7	29	16
O=C(NN=Cc1cnc(N2CCCCC2)s1)c1ccc(Cl)cc1	-4	·	·	·	·	·	·	·
